# HUVEC prolif 384: blocks proliferation of human endothelial cells; viability, % at 10 µM (by protocol); 1.1% of 86,000 active; HUVEC proliferation, CellTiter-Glo luminescence, 72 h; stronger effect = lower value;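 active = viability at or below 30%; inactive = viability above 30%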;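 also: 100% = median luminescence of DMSO-only cell control wells on each plate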
# H69AR growth 86K: growth inhibitors of human H69AR lung tumor cells; H69AR lung tumor viability, ATP luminescence, 72 h; stronger effect = lower value; viability, % at 10 µM; 6% of 85,000 active; AID 598;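 active = viability at or below 40%; inactive = viability above 40%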;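 also: multidrug resistant small cell line overexpressing MRP-1 efflux transporter; 100% = mean luminescence of untreated control wells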
# Lung fibro prol: blocks proliferation of human lung fibroblasts. AID 719. LL 47 human lung fibroblast viability, ATP luminescence; stronger effect = lower value. viability, % at 10 µM. 1.1% of 85,000 active;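 active = viability at or below 50% in the single dose screen; inactive = viability above 50%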;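 also: compound exposure lasted 72 h before the ATP readout; 100% = median luminescence of untreated cell-only wells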
#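 material = human LL 47 lung fibroblast cells | dosing = compounds added from tenfold dosing solution, 0.1% DMSO final | timing = overnight cell rest, 72 h compound treatment at 37 °C | measured by = CellTiter-Glo luminescence measuring cellular ATP | evaluation = % viability versus median cells-only luminescence | control set = cell-only wells, no compound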
# PTEN del growth: suppresses growth of cells with PTEN deletion. HCT116 PTEN-null viability, CellTiter-Glo, 60 h; stronger effect = lower value. viability, % at 10 µM. 1.2% of 140,000 active. AID 827;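 active = viability at or below a set limit, 4 SD under the median of all tested compounds, cut at about 3.7% in these data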;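 also: PTEN knockout HCT116 line with beta catenin targeted HCT116 as companion control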
# HCT116 bCat-KO: beta-catenin-lacking colon tumor cell growth suppression. HCT116 beta-catenin knockout viability, CellTiter-Glo, 60 h; stronger effect = lower value. viability, % at 10 µM. 1.5% of 140,000 active;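 active = viability at or under a set limit, the compound median less 4 SD, cut at about 6% in these data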;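 also: 0% = Hyamine 1622 control at 20 µM and 100% = untreated cell control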
# An asterisk follows results filed as active; . = no result given. The entries come from a sample that favours hits as a whole.
SMILES,HUVEC prolif 384,H69AR growth 86K,Lung fibro prol,PTEN del growth,HCT116 bCat-KO
COc1ccc(CN2C(=O)CN=C2Nc2cc(C)ccc2C)cc1,79,40*,95,91,98
COc1ccc(C(=O)Nc2cc(C)c3c(=O)oc4ccccc4c3n2)cc1,49,39*,103,107,98
O=C(CC12CC3CC(CC(C3)C1)C2)N1CCN(S(=O)(=O)c2cccs2)CC1,.,.,.,90,91
Clc1ccc(-c2nnc(CNC3CC3)o2)cc1,.,.,.,98,98
COc1cc(C(C[N+](=O)[O-])c2c(-c3ccccc3)cc3ccccn23)cc(OC)c1OC (stereo unspecified),64,11*,34*,35,56
CCN1CCN(c2cc(C(C)(C)C)nc3c(-c4ccccc4)c(C)nn23)CC1,3.2*,38*,9.8*,9,13
O=C(OCC(=O)N(C1CCCCC1)C1CCCCC1)c1cnccn1,98,1.2*,107,85,79
Cc1ccc2c(c1)c1c3n2CCN(C(=O)C2CC2)C3CCC1 (stereo unspecified),104,91,93,90,83
CCc1ccc(NC(=S)NC2CCN(Cc3ccccc3)CC2)cc1,.,.,.,45,43
Cc1nn(Cc2ccccc2Cl)c2sc(C(=O)NCc3ccc4c(c3)OCO4)cc12,85,48,94,80,82
CC(NC(=S)NCCc1ccccc1)C(c1cccs1)N1CCN(Cc2ccccc2)CC1 (stereo unspecified),.,.,.,13,10
CCOC(=O)c1sc(SCC(=O)Nc2ccc(N(C)C)cc2)nc1N,81,58,36*,92,95
Cc1cc(C)c(COCc2cc(/C=N/O)c(C)cc2C)cc1/C=N/O,74,18*,91,61,50
O=C(/C=C/c1ccc([N+](=O)[O-])cc1)c1cccnc1,.,.,.,1.6*,1.4*
Cc1nn(Cc2ccc(Cl)cc2Cl)c(C)c1NC(=O)NC12CC3CC(CC(C3)C1)C2,.,.,.,42,47
COc1cc(-c2ncc3ccccn23)cc(OC)c1OC,.,.,.,90,84
COc1ccc(C(C[N+](=O)[O-])c2c(-c3ccccc3)cc3ccccn23)cc1 (stereo unspecified),61,12*,43*,1.9*,3.3*
COCc1cc(=O)[nH]c(Nc2nc3ccc(C)cc3o2)n1,39,21*,5.2*,5,7
O=C(Cc1c(F)cccc1Cl)NCC1CCCO1 (stereo unspecified),95,95,99,96,107
CCOC(=O)c1c(NC(=O)c2cc(-c3ccc(O)cc3)on2)sc(C(C)=O)c1C,.,.,.,58,28
Cc1ccc(C(=O)NNC(=O)CCN2C(=O)C3CCCCC3C2=O)cc1 (stereo unspecified),.,.,.,98,100
CSC[C@@H]1NC(=S)N(c2ccc(C)cc2)C1=O,.,.,.,76,89
O=C(c1nn2c(C(F)(F)F)cc(-c3ccco3)nc2c1Br)N1CCCc2ccccc21,65,39*,46*,80,66
COc1ccc(C(C[N+](=O)[O-])c2c(-c3ccccc3)cc3ccccn23)cc1OC (stereo unspecified),81,26*,66,49,41
CN(C)c1ccc(NC(=O)CSc2nc(N)c(C(=O)Nc3ccc(N(C)C)cc3)s2)cc1,94,83,88,47,42
SMILES,HUVEC prolif 384,H69AR growth 86K,Lung fibro prol,PTEN del growth,HCT116 bCat-KO
CCCc1nc([N+](=O)[O-])c(S(=O)(=O)c2ccccc2)n1CC(C)C,.,.,.,2.9*,3.3*
CCC(C)[C@H](NC(=O)Nc1cccc(Br)c1)C(=O)OC (stereo partly specified),.,.,.,91,105
Cc1nn(C)c(C)c1NC(=O)CSc1nc(Cc2ccccc2)nc2c1cnn2-c1ccccc1,87,5.3*,87,.,.
C=CCC(CC=C)(NC(=O)c1ccccc1C)c1ccccc1,.,.,.,85,84
CC(=O)N/C(=C\c1ccccc1)C(=O)OCC(=O)N(C)C1CCCCC1,.,.,.,88,90
COc1cccc(-c2nnc(NC(=O)C3CCCCC3)o2)c1,100,79,90,79,77
Cc1cc(NC(=O)CC(C)(C)C)nc2c1c(=O)oc1ccccc12,87,56,88,84,87
N=C1C(c2nc(-c3ccc(Cl)cc3)cs2)=C(O)CN1CCCN1CCOCC1,10.0*,62,107,60,56
CN(C)C(=O)COC(=O)c1ccccc1Nc1ccc(SC(F)F)cc1,.,.,.,61,64
Cc1ccc(-n2[nH]c3c4c(ccc3c2=O)C(=O)c2ccccc2C4=O)cc1,.,.,.,105,104
Cc1nc([N+](=O)[O-])c(Sc2nc3ccccc3[nH]2)n1Cc1ccccc1,.,.,.,16,11
CC[C@H](C)[C@H](NC(=O)c1ccc(Cl)cc1)C(=O)OCC(=O)c1ccc2c(c1)NC(=O)CO2,5.4*,2.6*,21*,93,82
CCCCCn1c(N2CCC(Cc3ccccc3)CC2)nc2c1c(=O)[nH]c(=O)n2C,7.5*,20*,93,.,.
Oc1ccc(CNc2ccccc2)c2cccnc12,71,36*,88,5,7
O=C(c1ccc(Cn2cc(Cl)cn2)cc1)N1CCN(c2ccccc2)CC1,99,69,100,89,84
Cc1cc2c(ccc3c2no[n+]3[O-])nn1,99,37*,92,72,69
CC(C)=NN/C(N)=N/C(=S)Nc1ccc(C)cc1,.,.,.,99,89
CN1CCN(C(=S)Nc2cc([N+](=O)[O-])ccc2Cl)CC1,.,.,.,101,91
COC(=O)c1ccc(Cl)c(NS(=O)(=O)c2ccc3c(c2)OCCO3)c1,61,20*,82,34,39
Cc1nn(-c2ccc(Cl)cc2)c2[nH]c(=O)c(CNCc3ccc4c(c3)OCO4)cc12,82,32*,88,62,63
O=C(NC1CCCC1)c1cnn2c(C(F)(F)F)cc(-c3ccc4c(c3)OCO4)nc12,28*,17*,84,7,11
O=c1c2ccccc2cnn1Cc1n[nH]c(=S)n1-c1ccccc1,.,.,.,97,99
O=C(NCC(c1cccs1)N1CCOCC1)c1ccc(Cl)s1 (stereo unspecified),82,18*,64,21,16
CC(C)CCNC(=O)c1cnn2c(C(F)(F)F)cc(-c3ccco3)nc12,86,56,97,59,66
O=C(NCc1cccs1)C1CCN(c2ccc(S(=O)(=O)N3CCOCC3)cc2Cl)CC1,54,18*,59,10,12
SMILES,HUVEC prolif 384,H69AR growth 86K,Lung fibro prol,PTEN del growth,HCT116 bCat-KO
[O-][n+]1onc2c3ccnnc3ccc21,104,38*,92,93,91
CCCn1c(NC(=O)c2cccc(C)c2C)nc2ccccc21,53,25*,56,10,16
Oc1ccc(CNc2ccc(F)cc2)c2cccnc12,77,55,85,10,12
Cc1cccc(C)c1OCC(=O)Nc1cccc(-c2nnc(-c3ccccc3)o2)c1,.,.,.,43,63
CC(C)CNC(=O)C1CCN(c2ccc(S(=O)(=O)N3CCOCC3)cc2Cl)CC1,97,92,95,86,92
CC(=O)N1CCN(c2ccc(NC(=O)c3ccc(C(C)(C)C)cc3)cc2)CC1,51,34*,97,6,5.9*

# From PubChem
